Test results reported in ChEMBL document CHEMBL2203005 (Bioorg Med Chem, 2012).
pIC50: −log10 of the molar value.

Key:
[1] = biological target: NAD(P)H dehydrogenase [quinone] 1 (Mus musculus) (UniProt Q64669); experiment: Induction of quinone reductase-1 activity in mouse Hepa-1c1c7 cells after 48 hrs by MTT assay; type: cell-based
In short: (§1)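 Hepa 1c1c7 murine hepatoma cells exposed to compound (max 50 μM) for 48 h in 96-well format, then permeabilized with digitonin. QR1 activity read as NADPH-dependent menadiol-mediated MTT reduction to formazan, absorbance 595 nm; crystal violet total-protein assay in parallel. CD = concentration doubling activity, determined only where induction ratio > 2. Three independent experiments in duplicate; 4′-bromoflavone positive control.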

[2] = biological target: NAD(P)H dehydrogenase [quinone] 1 (Mus musculus) (UniProt Q64669); experiment: Induction of quinone reductase-1 activity in mouse BPrc1 cells after 48 hrs by MTT assay; type: cell-based
Aromatase [3] = biological target: T1, Aromatase (Homo sapiens, UniProt P11511)
T1 sequence (P11511 whole entry): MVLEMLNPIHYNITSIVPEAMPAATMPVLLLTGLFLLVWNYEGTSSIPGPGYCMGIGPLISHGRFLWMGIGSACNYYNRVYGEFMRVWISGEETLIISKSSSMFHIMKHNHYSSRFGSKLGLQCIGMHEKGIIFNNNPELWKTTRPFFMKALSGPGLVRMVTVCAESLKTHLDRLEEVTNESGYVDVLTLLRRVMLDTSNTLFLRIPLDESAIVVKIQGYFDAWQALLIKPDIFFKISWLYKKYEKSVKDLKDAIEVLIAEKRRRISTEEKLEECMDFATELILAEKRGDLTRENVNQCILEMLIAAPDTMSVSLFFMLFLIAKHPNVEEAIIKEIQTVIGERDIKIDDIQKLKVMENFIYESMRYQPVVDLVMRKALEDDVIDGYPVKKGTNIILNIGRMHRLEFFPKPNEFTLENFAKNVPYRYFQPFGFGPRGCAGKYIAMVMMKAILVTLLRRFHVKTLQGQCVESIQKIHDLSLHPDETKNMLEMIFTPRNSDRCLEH

[4] = Inhibition of TNFalpha-induced NF-kappaB activity expressed in HEK293 cells by luciferase reporter gene assay; type: cell-based; details: Homo sapiens
HEK293 = experiment: Inhibition of TNFalpha-induced NF-kappaB activity expressed in HEK293 cells at 50 uM by luciferase reporter gene assay; type: cell-based; details: Homo sapiens
[5] = biological target: T2, Nitric oxide synthase, inducible (Mus musculus, UniProt P29477); experiment: Inhibition of LPS-induced iNOS activity in mouse RAW 264.7 cells assessed as inhibition of NO production pretreated with compound for 30 mins before LPS challenge after 24 hrs by Griess reagent method; type: cell-based
T2 sequence (P29477 whole entry): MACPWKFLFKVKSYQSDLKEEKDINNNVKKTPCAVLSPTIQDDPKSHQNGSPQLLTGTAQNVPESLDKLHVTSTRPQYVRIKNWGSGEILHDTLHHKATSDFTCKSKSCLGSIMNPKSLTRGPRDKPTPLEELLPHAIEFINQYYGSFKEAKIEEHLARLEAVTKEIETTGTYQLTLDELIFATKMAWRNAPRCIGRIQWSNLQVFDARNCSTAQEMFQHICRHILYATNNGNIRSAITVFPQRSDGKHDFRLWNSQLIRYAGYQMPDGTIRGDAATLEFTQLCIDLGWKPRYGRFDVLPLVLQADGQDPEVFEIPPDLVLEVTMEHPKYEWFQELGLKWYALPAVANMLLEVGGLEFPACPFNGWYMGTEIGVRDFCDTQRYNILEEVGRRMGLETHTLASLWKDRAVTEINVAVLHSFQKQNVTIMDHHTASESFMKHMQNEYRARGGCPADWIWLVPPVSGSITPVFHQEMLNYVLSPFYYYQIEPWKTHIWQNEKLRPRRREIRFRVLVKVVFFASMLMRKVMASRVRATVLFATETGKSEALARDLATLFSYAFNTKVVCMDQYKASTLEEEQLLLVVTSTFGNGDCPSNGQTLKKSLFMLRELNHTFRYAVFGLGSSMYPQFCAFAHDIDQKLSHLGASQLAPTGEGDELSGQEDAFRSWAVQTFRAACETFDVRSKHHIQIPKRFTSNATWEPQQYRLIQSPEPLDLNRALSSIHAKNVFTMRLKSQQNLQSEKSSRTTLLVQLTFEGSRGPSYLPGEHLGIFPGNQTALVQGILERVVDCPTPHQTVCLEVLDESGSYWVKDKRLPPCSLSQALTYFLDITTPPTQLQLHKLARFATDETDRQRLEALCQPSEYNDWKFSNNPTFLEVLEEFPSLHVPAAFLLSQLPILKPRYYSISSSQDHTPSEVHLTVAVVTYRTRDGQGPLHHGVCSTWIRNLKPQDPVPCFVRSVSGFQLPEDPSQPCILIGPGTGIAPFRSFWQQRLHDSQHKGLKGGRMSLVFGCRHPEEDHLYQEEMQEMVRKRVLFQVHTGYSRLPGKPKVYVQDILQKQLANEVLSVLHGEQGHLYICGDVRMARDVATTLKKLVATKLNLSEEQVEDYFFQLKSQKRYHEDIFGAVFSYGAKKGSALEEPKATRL

[6] = biological target: T3, Nitric oxide synthase, inducible (Mus musculus) (UniProt P29477); experiment: Inhibition of LPS-induced iNOS activity in mouse RAW 264.7 cells assessed as inhibition of NO production at 50 uM pretreated with compound for 30 mins before LPS challenge after 24 hrs by Griess reagent method; type: cell-based
T3 sequence (whole entry): T2 sequence (P29477 whole entry)

Aromatase [7] = biological target: T1, Aromatase; details: 0.5 h, read-out: INH
[8] = biological target: NAD(P)H dehydrogenase [quinone] 1 (Mus musculus) (UniProt Q64669); experiment: Induction of quinone reductase-1 activity in mouse Hepa-1c1c7 cells assessed as induction ratio after 48 hrs by MTT assay relative to control; type: cell-based; in short: as §1
[9] = biological target: NAD(P)H dehydrogenase [quinone] 1 (Mus musculus) (UniProt Q64669); experiment: Induction of quinone reductase-1 activity in mouse TAOc1BPrc1 cells after 48 hrs by MTT assay; type: cell-based

Chain of NAD(P)H dehydrogenase [quinone] 1 (Mus musculus) (Q64669 whole entry): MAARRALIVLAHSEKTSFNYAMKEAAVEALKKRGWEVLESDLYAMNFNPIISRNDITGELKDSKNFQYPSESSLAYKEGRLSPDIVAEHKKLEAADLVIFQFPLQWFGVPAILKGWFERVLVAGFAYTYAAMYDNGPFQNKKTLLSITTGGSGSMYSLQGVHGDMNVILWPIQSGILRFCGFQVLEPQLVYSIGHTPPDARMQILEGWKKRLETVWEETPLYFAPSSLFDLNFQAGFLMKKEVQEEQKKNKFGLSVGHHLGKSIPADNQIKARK

Question: Which CD [1] does the source give for `Cc1c(Cl)cccc1-c1nsc(-c2cccc(Cl)c2C)n1` here?
Answer: > 50 µM

Question: Which CD [1] does the source give for `COc1cccc(-c2csc(-c3cccc(Br)c3)n2)c1` here?
Answer: > 50 µM

Question: What about the CD [2] of the same compound?
Answer: > 50 µM

Question: With `Clc1cccc(Cl)c1-c1nc(-c2ccccc2)cs1` as the compound, how does the CD [2] read?
Answer: > 50 µM

Question: Which results are given for `COc1cccc(-c2csc(-c3cccc(OC)c3F)n2)c1`?
Answer: CD [1]: > 50 µM; CD [2]: > 50 µM

Question: With `COc1cccc(-c2csc(-c3cccc(Cl)c3C)n2)c1` as the compound, how does the CD [1] read?
Answer: > 50 µM

Question: What about the CD [2] of the same compound?
Answer: > 50 µM

Question: What does the source list for `CCCCc1ccc(-c2nc(-c3ccccc3)cs2)cc1`?
Answer: CD [1]: > 50 µM; CD [2]: > 50 µM

Question: With `Cc1c(Cl)cccc1-c1nc(-c2ccccc2)cs1` as the compound, how does the CD [2] read?
Answer: > 50 µM

Question: What does the source list for `Fc1ccccc1-c1nsc(-c2ccccc2F)n1`?
Answer: pIC50 (Aromatase [3]): < 4.30; pIC50 [4]: < 4.30; inhibition (HEK293): 40.7%; pIC50 [5]: < 4.30; inhibition [6]: 12.9%; inhibition at 50 µM (Aromatase [7]): 53.2%

Question: With `c1ccc(-c2nsc(-c3ccccc3)n2)cc1` as the compound, how does the pIC50 [4] read?
Answer: 4.32

Question: What about the pIC50 [5] of the same compound?
Answer: < 4.30

Question: What about the CD [2] of the same compound?
Answer: > 50 µM

Question: And the inhibition at 50 µM (Aromatase [7])?
Answer: 60.2%

Question: For `Brc1cccc(-c2nc(-c3ccccc3)cs2)c1`, which CD [2] is on record?
Answer: > 50 µM

Question: With `COc1cccc(-c2csc(-c3ccccc3)n2)c1` as the compound, how does the pIC50 (Aromatase [3]) read?
Answer: < 4.30

Question: And the pIC50 [4]?
Answer: 4.50

Question: What about the inhibition (HEK293) of the same compound?
Answer: 64%

Question: What about the pIC50 [5] of the same compound?
Answer: 4.34

Question: And the inhibition [6]?
Answer: 62%

Question: What about the inhibition at 50 µM (Aromatase [7]) of the same compound?
Answer: 27.1%

Question: What does the source list for `CCCCc1ccc(-c2nc(-c3cccc(OC)c3)cs2)cc1`?
Answer: CD [1]: > 50 µM; CD [2]: > 50 µM

Question: Which CD [1] does the source give for `Cc1ccc(Cl)cc1-c1nsc(-c2ccc(Cl)cc2C)n1` here?
Answer: 0.44 µM

Question: What about the Ratio [8] of the same compound?
Answer: 4.9

Question: Which CD [1] does the source give for `COc1cccc(-c2csc(-c3cc(OC)ccc3F)n2)c1` here?
Answer: > 50 µM

Question: And the CD [2]?
Answer: > 50 µM

Question: What does the source list for `FC(F)(F)c1ccccc1-c1nc(-c2ccccc2)cs1`?
Answer: CD [1]: > 50 µM; CD [2]: > 50 µM

Question: Which CD [2] does the source give for `COc1cccc(-c2csc(-c3ccc(C)cc3Br)n2)c1` here?
Answer: > 50 µM

Question: For `COc1cccc(-c2noc(-c3cccc(OC)c3)n2)c1`, which CD [2] is on record?
Answer: > 50 µM

Question: For `Fc1ccccc1-c1nc(-c2ccccc2)ns1`, which CD [9] is on record?
Answer: 0.1 µM

Question: For `COc1cccc(-c2csc(-c3cccc(Cl)c3Cl)n2)c1`, which CD [1] is on record?
Answer: > 50 µM

Question: What about the CD [2] of the same compound?
Answer: > 50 µM

Question: Which CD [2] does the source give for `Fc1ccccc1-c1nsc(-c2ccccc2)n1` here?
Answer: > 50 µM

Question: With `COc1cccc(-c2csc(-c3cccc(OC)c3)n2)c1` as the compound, how does the pIC50 (Aromatase [3]) read?
Answer: < 4.30

Question: What about the pIC50 [4] of the same compound?
Answer: 4.69

Question: What about the pIC50 [5] of the same compound?
Answer: < 4.30

Question: For `Cc1ccc(Br)cc1-c1nsc(-c2ccc(Br)cc2C)n1`, which CD [1] is on record?
Answer: > 50 µM

Question: And the Ratio [8]?
Answer: 2.3

Question: For `COc1cccc(-c2nsc(-c3cccc(OC)c3)n2)c1`, which CD [2] is on record?
Answer: > 50 µM

Question: For `Cc1ccc(-c2nc(-c3ccccc3)cs2)c(Br)c1`, which CD [2] is on record?
Answer: > 50 µM

Question: What does the source list for `COc1cccc(-c2nc(-c3ccccc3)cs2)c1`?
Answer: pIC50 (Aromatase [3]): < 4.30; pIC50 [4]: 5.57; pIC50 [5]: < 4.30; CD [2]: > 50 µM; inhibition at 50 µM (Aromatase [7]): 35.5%

Question: For `COc1cccc(-c2csc(-c3cccc(F)c3F)n2)c1`, which CD [2] is on record?
Answer: > 50 µM
